# Legend:
# [1] = Selectivity index, ratio of CC50 for human HepG2 cells to EC50 for antileishmanial activity against Leishmania infantum MHOM/MA/67/ITMAP-263 axenic amastigotes; format: toxicity; details: read-out: Ratio CC50/EC50
# [2] = AUC (0 to infinity) in Swiss mouse at 100 mg/kg, po by LC-MS/MS analysis; format: ADME, organism-based; parameters: time infinity, route oral, dose 100 mg/kg; details: in vivo
# Method in brief: (§1)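 Mice were given oral doses of 100 mg/kg. Plasma Cmax, Tmax, half-life, AUC0-inf and clearance were derived from this.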
# [3] = test system: Trypanosoma brucei brucei; assay: Antitrypanosomal activity against bloodstream form Trypanosoma brucei brucei AnTat 1.9 trypomastigotes assessed as reduction in parasite viability incubated for 69 hrs by Alamar Blue dye based assay; format: functional, organism-based; details: AnTat 1.9, 69 h
# Method in brief: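 BSF parasites were cultured in MEM/Baltz medium with 20% heat-inactivated horse serum, mercaptoethanol, L-cysteine and bathocuproine, at 37 °C and 5% CO₂. Cells were seeded at 2000 parasites/100 µL with compound from DMSO, in duplicate, for 69 h. Alamar Blue was added for 5 h and fluorescence read (ex 530/em 590 nm). EC50 came from non-linear regression over three independent experiments.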
# [4] = test system: CHO-K1; assay: Genotoxicity in CHOK1 cells assessed as increase in micronucleated cells at 0.01 to 0.5 mM in presence or absence of S9 fraction measured after 3 hrs by Giemsa staining based micronucleus assay; format: toxicity, cell-based, Cricetulus griseus; details: chinese hamster, cho-k1, 3 h, 500 µM, dose 0.01-0.5 mM
# Method in brief: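 CHO-K1 cells in McCoy's 5A were exposed 3 h to 0.01–0.5 mM compound, with or without 10% S9 mix, in duplicate. Cells then received cytochalasin B (3 µg/mL) for 21 h and were methanol-fixed and Giemsa-stained. Micronuclei were scored in 1000 binucleated cells per well, and CBPI and cytostasis were also determined. A χ² test was run against the negative control.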
# [5] = Aqueous solubility of compound; format: physicochemical; details: buffer
# [6] = test system: Leishmania donovani; assay: Antileishmanial activity against Leishmania donovani MHOM/IN/00/DEVI promastigotes assessed as inhibition of parasitic metabolic activity measured after 72 hrs by MTT assay; format: functional, organism-based
# Method in brief: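 Log-phase promastigotes at 10⁶/mL were grown in Schneider's medium with 20% FCS at 27 °C. Compound was added from DMSO stock (final <0.5% v/v), in duplicate, for 72 h. Metabolic activity was read by MTT (4 h, 27 °C) and absorbance at 570 nm. EC50 came from non-linear dose-response regression, as the mean of ≥3 independent experiments.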
# [7] = Tmax in Swiss mouse at 100 mg/kg, po by LC-MS/MS analysis; format: ADME, organism-based; details: in vivo; method in brief: as §1
# [8] = Permeability of the compound in pH 7.4 Prisma HT buffer at 100 uM incubated for 4 hrs by PAMPA-BBB assay method
# [9] = test system: Trypanosoma brucei brucei; assay: Antitrypanosomal activity against blood stream form of wild type Trypanosoma brucei brucei S427 trypomastigotes assessed as inhibition of parasite growth; format: functional, organism-based
# Method in brief: (§2)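 Bloodstream-form single marker S427 (T7RPOL TETR NEO) grown at 37 °C in HMI9-T with 2.5 µg/mL G418. The NTR1-overexpressing line is additionally kept in 2.5 µg/mL phleomycin and induced with 1 µg/mL tetracycline 48 h before testing.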
# [10] = Cmax in Swiss mouse at 100 mg/kg, po by LC-MS/MS analysis; format: ADME, organism-based; parameters: route oral, dose 100 mg/kg; details: in vivo; method in brief: as §1
# [11] = Toxicity in orally dosed Swiss mouse administered once daily for 5 days; format: organism-based; details: in vivo, po, time 5 day
# Method in brief: (§3)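 Four mice received compound at 100 mg/kg by oral gavage once daily for 5 days, followed by a follow-up period.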
# [12] = test system: HepG2; assay: Genotoxicity in human HepG2 cells assessed as induction of DNA damage at 5 to 20 uM incubated for 2 to 72 hrs by alkaline comet assay; format: toxicity, cell-based; details: hepg2, 20 µM, dose lower 5 µM, time lower 2 hrs, dose upper 20 µM, time upper 72 hrs
# Method in brief: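 HepG2 cells were exposed to 5, 10 and 20 µM compound for 2, 24 or 72 h. Methyl methanesulfonate was the positive control, and read-out was % DNA in tail.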
# [13] = Selectivity index, ratio of CC50 for human HepG2 cells to EC50 for Trypanosoma brucei brucei trypomastigotes AnTat 1.9; format: toxicity; details: read-out: Ratio CC50/EC50
# [14] = Toxicity in Swiss mouse assessed as lesions on lung at 100 mg/kg, po administered once daily for 5 days; format: organism-based; details: in vivo, 120 h, time 5 day; method in brief: as §3
# [15] = test system: Trypanosoma brucei brucei; assay: Selectivity index, ratio of EC50 for antitrypanosomal activity against blood stream form of wild type Trypanosoma brucei brucei S427 trypomastigotes to EC50 for antitrypanosomal activity against blood stream form of Trypanosoma brucei brucei S427 trypomastigotes overexpressing NTR1; format: functional
# [16] = Microsomal stability in CD-1 mouse liver microsomes assessed as half life in presence of NADP measured up to 40 mins by LC-MS analysis; format: ADME, Microsome
# Method in brief: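 Compound was incubated in duplicate with female CD-1 mouse microsomes at 37 °C in 50 mM phosphate, pH 7.4. An NADP-regenerating system was present (MgCl₂ 5 mM, NADP 1 mM, G6PDH 0.4 U/mL, G6P 5 mM).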
# [17] = Clearance in Swiss mouse at 100 mg/kg, po by LC-MS/MS analysis; format: ADME, organism-based; details: in vivo; method in brief: as §1
# [18] = Toxicity in Swiss mouse assessed as lesions on brain at 100 mg/kg, po administered once daily for 5 days; format: organism-based; details: in vivo, 120 h, time 5 day; method in brief: as §3
# [19] = Half life in Swiss mouse at 100 mg/kg, po by LC-MS/MS analysis; format: ADME, organism-based; details: in vivo; method in brief: as §1
# [20] = Electrochemical behavior of the compound assessed as redox potential corrected toward normal hydrogen electrode by cyclic voltammetry
# [21] = Toxicity in Swiss mouse assessed as lesions on heart at 100 mg/kg, po administered once daily for 5 days; format: organism-based; details: in vivo, 120 h, time 5 day; method in brief: as §3
# [22] = test system: Leishmania infantum; assay: Antileishmanial activity against Leishmania infantum MHOM/MA/67/ITMAP-263 axenic amastigotes assessed as inhibition of parasitic metabolic activity incubated for 48 hrs by steady Glow reagent based luminescence assay; format: functional, organism-based; details: MHOM/MA/67/ITMAP-263, 48 h
# Method in brief: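 Luciferase-expressing promastigotes were acidified (pH 5.4, 24 h, 24 °C) and then held 24 h at 37 °C to give axenic amastigotes. These were used at 2×10⁶/mL with compound (DMSO <0.5%), in duplicate, for 48 h at 37 °C. Luciferase luminescence was read. EC50 came from non-linear regression, as the mean of three independent experiments.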
# [23] = molecular target: Albumin (Homo sapiens, UniProt P02768); assay: Binding affinity to human albumin incubated for 4 hrs by LC-MS analysis; format: ADME; details: read-out: PB (converted)
# Chain of Albumin (P02768 whole entry): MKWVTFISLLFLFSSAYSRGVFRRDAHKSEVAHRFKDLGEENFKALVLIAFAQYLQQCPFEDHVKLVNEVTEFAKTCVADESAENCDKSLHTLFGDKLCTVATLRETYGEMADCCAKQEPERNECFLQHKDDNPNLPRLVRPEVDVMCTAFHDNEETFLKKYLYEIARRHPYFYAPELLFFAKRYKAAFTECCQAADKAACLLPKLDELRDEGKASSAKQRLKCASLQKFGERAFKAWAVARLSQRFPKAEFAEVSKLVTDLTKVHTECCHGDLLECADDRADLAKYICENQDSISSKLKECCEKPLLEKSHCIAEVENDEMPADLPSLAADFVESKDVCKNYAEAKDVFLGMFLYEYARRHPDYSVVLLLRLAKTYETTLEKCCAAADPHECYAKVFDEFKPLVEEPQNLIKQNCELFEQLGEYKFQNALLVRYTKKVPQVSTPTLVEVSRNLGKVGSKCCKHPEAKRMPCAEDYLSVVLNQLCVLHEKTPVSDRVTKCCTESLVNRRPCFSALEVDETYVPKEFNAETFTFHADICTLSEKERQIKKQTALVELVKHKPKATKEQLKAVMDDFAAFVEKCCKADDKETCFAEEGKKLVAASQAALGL
# [24] = test system: Trypanosoma brucei brucei; assay: Potency index, ratio of nifurtimox EC50 to compound EC50 for antitrypanosomal activity against blood stream form of wild type Trypanosoma brucei brucei S427 trypomastigotes; format: functional
# [25] = Toxicity in Swiss mouse assessed as lesions on kidney at 100 mg/kg, po administered once daily for 5 days; format: organism-based; details: in vivo, 120 h, time 5 day; method in brief: as §3
# [26] = Thermodynamic solubility of the compound in phosphate buffer at pH 7.4 incubated for 24 hrs under shaking condition by shake flask method; format: physicochemical; details: read-out: Therm_solubility
# Method in brief: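 The miniaturized shake-flask method used 20 mM DMSO stock diluted into phosphate buffer at pH 7.4 (n = 4). Tubes were shaken 24 h at room temperature and centrifuged. Supernatant was mixed 1:1 with acetonitrile and quantified by UV, with calibration at 370 nm.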
# [27] = Selectivity index, ratio of CC50 for human HepG2 cells to EC50 for antileishmanial activity against Leishmania donovani MHOM/IN/00/DEVI promastigotes; format: toxicity; details: read-out: Ratio CC50/EC50
# [28] = Toxicity in Swiss mouse assessed as lesions on liver at 100 mg/kg, po administered once daily for 5 days; format: organism-based; details: in vivo, 120 h, time 5 day; method in brief: as §3
# [29] = test system: Trypanosoma brucei brucei; assay: Antitrypanosomal activity against blood stream form of Trypanosoma brucei brucei S427 trypomastigotes overexpressing NTR1 assessed as inhibition of parasite growth; format: functional, organism-based; method in brief: as §2
# [30] = Cytotoxicity against human HepG2 cells assessed as reduction in cell viability after 72 hrs by MTT assay; format: cell-based
# Method in brief: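 MTT was applied at 0.5 mg/mL for 2 h, formazan was dissolved in DMSO, and absorbance read at 570 nm with a 630 nm reference. Doxorubicin was the positive control. CC50 was taken from the dose-response curve, as the mean of three experiments.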
compound,measurement,setting,value
CS(=O)(=O)Cc1nc2c(Br)cc(Cl)cn2c1[N+](=O)[O-],selectivity ratio,[1],< 1.8
same,AUC(0-inf),[2],7060 ng·h/mL
same,EC50,[3],17 nM
same,Activity,[4],Non-Toxic
same,solubility,[5],Soluble
same,EC50,[6],5700 nM
same,Tmax,[7],5 h
same,"Papp at 4 h, 100 µM",[8],8.42 ×10⁻⁶ cm/s
same,EC50,[9],65 nM
same,Cmax,[10],741 ng/mL
same,NOAEL at 120 h,[11],100 mg/kg/day
same,Activity,[12],Non-Toxic
same,selectivity ratio,[13],2650
same,Activity,[14],Non-Toxic
same,Ratio EC50,[15],4
same,half-life,[16],> 0.667 h
same,CL/F,[17],0.0085 mL/min
same,Activity,[18],Non-Toxic
same,half-life,[19],7.7 h
same,Activity,[20],-0.6 V
same,Activity,[21],Non-Toxic
same,EC50,[22],> 25000 nM
same,fraction unbound at 4 h,[23],0.231
same,Ratio EC50,[24],30
same,Activity,[25],Non-Toxic
same,solubility thermodynamic at 24 h,[26],25.8 µM
same,selectivity ratio,[27],7.9
same,Activity,[28],Non-Toxic
same,EC50,[29],16 nM
same,CC50 at 72 h,[30],45000 nM

# Reference: ChEMBL document CHEMBL4765423, “Antikinetoplastid SAR study in 3-nitroimidazopyridine series: Identification of a novel non-genotoxic and potent anti-T. b. brucei hit-compound with improved pharmacokinetic properties” (Eur J Med Chem, 2020)
